Assay [1] concerns Saccharomyces cerevisiae. The assay is described as follows: Antifungal activity against Saccharomyces cerevisiae after 48 hrs by two fold serial dilution method. In kind it is functional. Put shortly:
(§1)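 Two-fold serial broth dilution in a suitable broth, run only on compounds giving inhibition zones of at least 16 mm. Final concentrations were […]. Each 5 mL received 0.1 mL inoculum and was incubated 48 h at 28 °C. MIC was the lowest concentration without growth.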

Assay [2] concerns Candida albicans. The assay is described as follows: Antifungal activity against Candida albicans NRRL Y-477 at 50 mg/mL after 48 hrs by agar well diffusion method. In kind it is functional. In general terms: Agar diffusion results depend on both activity and mobility in agar.
Assay [3] has as its system Staphylococcus aureus. The assay is described as follows: Antibacterial activity against Staphylococcus aureus ATCC 29213 after 24 hrs by two fold serial dilution method. In kind it is functional.
Assay [4] relates to Staphylococcus aureus. Conditions: ATCC 29213, 50 mg/mL.
In assay [5] the test system is Pseudomonas aeruginosa. The assay is described as follows: Antibacterial activity against Pseudomonas aeruginosa ATCC 27953 after 24 hrs by two fold serial dilution method. In kind it is functional.
Assay [6] concerns Bacillus subtilis. As to the kind of experiment: Antibacterial activity against Bacillus subtilis ATCC 6633 after 24 hrs by two fold serial dilution method. The assay is classed as functional.
In assay [7] the test system is Pseudomonas aeruginosa. Conditions: ATCC 27953, 50 mg/mL.
In assay [8] the test system is Klebsiella pneumoniae. Conditions: ATCC 13883, 50 mg/mL.
In assay [9] the test system is Escherichia coli. The assay is described as follows: Antibacterial activity against Escherichia coli ATCC 25922 at 50 mg/mL after 24 hrs by agar well diffusion method. The assay is classed as functional, organism-based. Summed up: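 Agar well diffusion: bacterial suspension at 1 × 10⁸ CFU/mL spread on nutrient agar; 10 mm wells cut in solidified agar and filled with compound in DMSO; plates incubated 24 h at 37 °C; inhibition zone diameter read; DMSO as negative control.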

Assay [10] deals with Micrococcus luteus. The assay is described as follows: Antibacterial activity against Sarcina lutea after 24 hrs by two fold serial dilution method. In kind it is functional.
The test system of assay [11] is Priestia megaterium. As to the kind of experiment: Antibacterial activity against Bacillus megaterium ATCC 9885 after 24 hrs by two fold serial dilution method. In kind it is functional.
Assay [12] deals with Klebsiella pneumoniae. As to the kind of experiment: Antibacterial activity against Klebsiella pneumoniae ATCC 13883 after 24 hrs by two fold serial dilution method. In kind it is functional.
Assay [13] relates to Priestia megaterium. The assay is described as follows: Antibacterial activity against Bacillus megaterium ATCC 9885 at 50 mg/mL after 24 hrs by agar well diffusion method. In kind it is functional.
Assay [14] has as its system Candida albicans. The assay is described as follows: Antifungal activity against Candida albicans NRRL Y-477 after 48 hrs by two fold serial dilution method. The assay is classed as functional. Put shortly: as §1
Assay [15] has as its system Micrococcus luteus. The assay is described as follows: Antibacterial activity against Sarcina lutea at 50 mg/mL after 24 hrs by agar well diffusion method. The assay is classed as functional.
In assay [16] the test system is Bacillus subtilis. The following applies: ATCC 6633, 50 mg/mL.
Assay [17] has as its system Aspergillus niger. The assay is described as follows: Antifungal activity against Aspergillus niger after 48 hrs by two fold serial dilution method. The assay is classed as functional. Put shortly: as §1
The test system of assay [18] is Aspergillus niger. The assay is described as follows: Antifungal activity against Aspergillus niger at 50 mg/mL after 48 hrs by agar well diffusion method. The assay is classed as functional.
Assay [19] has as its system Saccharomyces cerevisiae. The assay is described as follows: Antifungal activity against Saccharomyces cerevisiae at 50 mg/mL after 48 hrs by agar well diffusion method. The assay is classed as functional.
Assay [20] has as its system Escherichia coli. As to the kind of experiment: Antibacterial activity against Escherichia coli ATCC 25922 after 24 hrs by two fold serial dilution method. In kind it is functional.
Assay [21] relates to Pseudomonas aeruginosa. The assay is described as follows: microbe, parasite or virus in culture. The following applies: ATCC 27953, 24 h, read-out: DIZ.
Assay [22] has as its system Staphylococcus aureus. The assay is described as follows: microbe, parasite or virus in culture. The following applies: ATCC 29213, 24 h, read-out: DIZ.
Assay [23] relates to Klebsiella pneumoniae. As to the kind of experiment: microbe, parasite or virus in culture. The following applies: ATCC 13883, 24 h, read-out: DIZ.
In assay [24] the test system is Bacillus subtilis. As to the kind of experiment: microbe, parasite or virus in culture. Conditions: ATCC 6633, 24 h, read-out: DIZ.

Values after ≈ are worked out from the molar mass of the structure shown. Active and inactive are the calls of the source.

Experimental findings from ChEMBL document CHEMBL3351505, “Ultrasound-assisted synthesis of novel 1,2,3-triazoles coupled diaryl sulfone moieties by the CuAAC reaction, and biological evaluation of them as antioxidant and antimicrobial agents” (Eur J Med Chem, 2014) are described below.

The MIC is the smallest concentration in the dilution series that meets the test's criterion for growth inhibition.

As to `Clc1ccccc1C(c1ccccc1)(c1ccccc1)n1ccnc1` [CLOTRIMAZOLE], the MIC was 25 µg/mL (≈ 72.5 µM) against Saccharomyces cerevisiae [1]; 25 µg/mL (≈ 72.5 µM) in the assay on Candida albicans [14] (NRRL Y-477, 48 h); 25 µg/mL (≈ 72.5 µM) in the assay on Aspergillus niger [17]. Moreover, the zone of inhibition at 50000 µg/mL in the assay with Candida albicans [2] (NRRL Y-477, 48 h, read-out: DIZ) is 30 mm; with Aspergillus niger [18] (read-out: DIZ), 33 mm; in the assay with Saccharomyces cerevisiae [19] (read-out: DIZ), 31 mm. Moreover, the MIC result in the assay on Staphylococcus aureus [3], with Pseudomonas aeruginosa [5], in the assay on Bacillus subtilis [6], in the assay with Micrococcus luteus [10], in the assay with Priestia megaterium [11] and in the assay on Klebsiella pneumoniae [12] was “inactive” throughout. Besides, the MIC result in the assay on Escherichia coli [20] is “inactive”. Moreover, the DIZ entry in the assay on Staphylococcus aureus [4], in the assay on Pseudomonas aeruginosa [7], in the assay with Klebsiella pneumoniae [8] and in the assay on Bacillus subtilis [16] was “inactive” each time. Also, the “diameter of the inhibition zone (DIZ)” value in the assay with Escherichia coli [9], with Priestia megaterium [13] and in the assay on Micrococcus luteus [15] was “inactive” each time.
`O=C(O)c1cn(C2CC2)c2cc(N3CCNCC3)c(F)cc2c1=O` [CIPROFLOXACIN]: the MIC result with Saccharomyces cerevisiae [1], in the assay with Candida albicans [14] and in the assay with Aspergillus niger [17] was “inactive” in each case. The “diameter of the inhibition zone (DIZ)” value with Candida albicans [2], in the assay with Aspergillus niger [18] and in the assay with Saccharomyces cerevisiae [19] was “inactive” throughout. Besides, the zone of inhibition at 50000 µg/mL worked out at 24 mm in the assay with Pseudomonas aeruginosa [21]; 20 mm in the assay with Staphylococcus aureus [22]; 25 mm in the assay with Klebsiella pneumoniae [23]; 24 mm in the assay on Priestia megaterium [13] (ATCC 9885, 24 h, read-out: DIZ); 20 mm in the assay on Micrococcus luteus [15] (read-out: DIZ); 22 mm with Bacillus subtilis [24]. Moreover, the minimum inhibitory concentration (MIC) against Bacillus subtilis [6] (ATCC 6633, 24 h) was 25 µg/mL (≈ 75.4 µM); against Micrococcus luteus [10], 25 µg/mL (≈ 75.4 µM); against Priestia megaterium [11] (ATCC 9885, 24 h), 25 µg/mL (≈ 75.4 µM); against Klebsiella pneumoniae [12] (ATCC 13883, 24 h), 25 µg/mL (≈ 75.4 µM); in the assay with Escherichia coli [20] (ATCC 25922, 24 h), 25 µg/mL (≈ 75.4 µM).
